Assay [1] deals with T1, Alpha-1A adrenergic receptor (Rattus norvegicus, UniProt P43140).
T1 sequence (P43140 whole entry): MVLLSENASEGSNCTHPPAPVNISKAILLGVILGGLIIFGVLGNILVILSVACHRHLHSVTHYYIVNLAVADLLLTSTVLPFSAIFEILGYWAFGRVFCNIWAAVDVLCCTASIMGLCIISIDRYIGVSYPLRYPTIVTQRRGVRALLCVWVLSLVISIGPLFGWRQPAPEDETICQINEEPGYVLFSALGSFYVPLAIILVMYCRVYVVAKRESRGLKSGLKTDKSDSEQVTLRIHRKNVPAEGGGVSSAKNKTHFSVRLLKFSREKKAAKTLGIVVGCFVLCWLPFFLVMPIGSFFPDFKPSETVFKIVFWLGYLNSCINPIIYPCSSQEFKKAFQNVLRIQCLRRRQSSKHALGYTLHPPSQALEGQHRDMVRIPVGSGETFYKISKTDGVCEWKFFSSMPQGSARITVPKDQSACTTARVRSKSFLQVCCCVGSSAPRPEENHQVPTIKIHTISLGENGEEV
Briefly: In vitro binding affinity towards alpha-1A adrenergic receptor of rat submaxillary gland in radioligand binding assay. A digest of the protocol:
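Radioligand binding at α1 subtypes: α1A from rat submaxillary gland, α1B hamster clone, α1D rat clone. Run essentially per an earlier method.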

For assay [2], the target named is T2, Alpha-1B adrenergic receptor (Rattus norvegicus) (UniProt P15823).
T2 sequence (whole entry): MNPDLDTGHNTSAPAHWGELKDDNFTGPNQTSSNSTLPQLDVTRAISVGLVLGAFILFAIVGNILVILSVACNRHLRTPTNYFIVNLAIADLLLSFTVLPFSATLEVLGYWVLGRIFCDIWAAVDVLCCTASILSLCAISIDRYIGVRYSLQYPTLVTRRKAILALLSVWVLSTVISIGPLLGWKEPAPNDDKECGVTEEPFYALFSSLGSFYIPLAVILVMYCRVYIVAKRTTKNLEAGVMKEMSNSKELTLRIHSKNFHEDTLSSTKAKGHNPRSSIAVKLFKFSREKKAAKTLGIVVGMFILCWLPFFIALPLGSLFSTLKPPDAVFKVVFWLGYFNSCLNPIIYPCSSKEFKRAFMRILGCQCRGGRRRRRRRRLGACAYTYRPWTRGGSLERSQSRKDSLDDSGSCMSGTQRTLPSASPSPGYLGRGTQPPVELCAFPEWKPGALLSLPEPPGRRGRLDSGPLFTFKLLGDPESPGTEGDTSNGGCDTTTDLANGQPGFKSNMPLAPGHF
The assay can be described thus: Efficacy relative to phenylephrine (PE) to constrict tissue containing the alpha-1B adrenergic receptor in rat spleen. The format is functional, tissue-based.

Assay [3] addresses T3, Alpha-1D adrenergic receptor (Rattus norvegicus) (UniProt P23944).
T3 sequence (whole entry): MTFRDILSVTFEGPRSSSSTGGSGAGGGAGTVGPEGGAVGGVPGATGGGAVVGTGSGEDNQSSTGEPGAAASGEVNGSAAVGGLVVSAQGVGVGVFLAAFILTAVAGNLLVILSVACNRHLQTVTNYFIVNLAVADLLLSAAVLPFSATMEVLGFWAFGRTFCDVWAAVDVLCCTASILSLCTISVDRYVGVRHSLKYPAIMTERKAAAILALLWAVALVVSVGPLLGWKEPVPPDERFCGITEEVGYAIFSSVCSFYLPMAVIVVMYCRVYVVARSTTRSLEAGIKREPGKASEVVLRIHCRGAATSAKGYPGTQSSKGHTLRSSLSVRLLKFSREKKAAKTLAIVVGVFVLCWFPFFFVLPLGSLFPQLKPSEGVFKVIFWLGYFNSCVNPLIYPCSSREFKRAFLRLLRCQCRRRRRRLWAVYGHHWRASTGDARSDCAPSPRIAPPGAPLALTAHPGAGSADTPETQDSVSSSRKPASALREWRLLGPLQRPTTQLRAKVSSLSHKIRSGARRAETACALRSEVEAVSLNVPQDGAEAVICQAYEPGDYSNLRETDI
Briefly: Functional agonism of the compounds to constrict tissue containing the alpha-1D adrenergic receptor in rat aorta. It counts as tissue-based. A digest of the protocol:
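Agonist dose–response curves were run on isolated tissue: rabbit urethra for α1A, rat spleen for α1B, and rat aorta for α1D.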

Assay [4] in a line: Selectivity is ratio of efficacy of alpha-1B to that of alpha1A adrenoceptor. The format is functional.
The nature of assay [5]: Selectivity is ratio of efficacy of Alpha-1D to that of alpha-1A adrenoceptor. The format is functional.
Assay [6] deals with T4, Alpha-2A adrenergic receptor (Rattus norvegicus) (UniProt P22909).
T4 sequence (whole entry): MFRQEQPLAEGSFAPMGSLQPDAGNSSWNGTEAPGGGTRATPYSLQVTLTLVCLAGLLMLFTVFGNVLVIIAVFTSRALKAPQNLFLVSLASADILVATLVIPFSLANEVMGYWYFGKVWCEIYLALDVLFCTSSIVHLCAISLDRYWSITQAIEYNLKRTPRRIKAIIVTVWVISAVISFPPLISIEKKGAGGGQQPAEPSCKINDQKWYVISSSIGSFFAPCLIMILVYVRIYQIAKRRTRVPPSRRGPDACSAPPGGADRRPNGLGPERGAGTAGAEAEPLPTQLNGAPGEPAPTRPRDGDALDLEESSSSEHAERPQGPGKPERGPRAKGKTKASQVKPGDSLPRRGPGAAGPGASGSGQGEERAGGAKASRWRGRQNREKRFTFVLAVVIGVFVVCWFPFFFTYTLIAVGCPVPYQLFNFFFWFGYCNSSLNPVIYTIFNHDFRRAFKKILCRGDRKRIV
Conditions: Vas deferens.

As to `O=S(=O)(CC(F)(F)F)Nc1cccc2c1CCCC2c1c[nH]cn1` (single isomer, unassigned; (+)), the “Log Ki” value in assay [1] is -6.91.

In turn, `CN(c1cccc2c1CCCC2c1c[nH]cn1)S(C)(=O)=O` (stereo not given) registered an Efficacy in assay [2] of 21.

`COc1ccc(OC)c(C(O)CN)c1` (stereo not given) [DESGLYMIDODRINE] showed a pD2 in assay [3] of 5.73. For the same compound, the Selectivity in assay [4] stood at 12; in assay [5] it was 1.

On to `CC(N)C(O)c1ccccc1` (stereo not given) [PHENYLPROPANOLAMINE], for which the pD2 amounted to 4.12 in assay [3] and 5.17 in assay [6]. Besides, affinity in assay [1] was put at a Ki of 9.77 µM. For the same compound, the Selectivity in assay [4] was determined as 1; in assay [5] it was 0.2.

As a reminder, the Ki is the dissociation constant of the complex between target and ligand, obtained from inhibition or displacement. High values mean lower affinity, low ones higher affinity.

The values are drawn from ChEMBL document CHEMBL1148329, “Synthesis and structure-activity studies on N-[5-(1H-imidazol-4-yl)-5,6,7,8-tetrahydro-1-naphthalenyl]methanesulfonamide, an imidazole-containing alpha(1A)-adrenoceptor agonist” (J Med Chem, 2004).
